Bioassay records (PubChem)
An excerpt weighted towards active compounds, which were near 2.1% of everything screened.
GRK2 aptamer HTS: compounds blocking aptamer binding on GRK2 – biochemical, human GRK2, bead flow cytometry, HTS, primary screen | inhibition of aptamer binding, % at 10 µM | FAM-aptamer displacement from GRK2 | hit rate 0.59% among 330,000 | Beta-adrenergic receptor kinase 1 (Homo sapiens), P25098;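 active means inhibition of aptamer binding above 40%, roughly 3 SD of noise, on plates passing a quality check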;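 further: median bead fluorescence of bound FAM aptamer so fluorescent compounds give negative values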
STEP inh: STEP phosphatase inhibitors, primary screen, biochemical, fluorescence intensity, uHTS; AID 588621, 2011; recombinant STEP, OMFP fluorogenic substrate; inhibition, % at 20 µM; hit rate 0.25% among 360,000;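 active means inhibition at 20 µM, scaled per plate between control wells, above about 37%, limit read from the data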;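 further: 0% = DMSO with enzyme and substrate and 100% = substrate only without enzyme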
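Test system: STEP tyrosine phosphatase / Reagent: OMFP at 25 µM / Doses: 20 µM, 1% DMSO / Read-out: percent inhibition scaled to no-enzyme and uninhibited-enzyme controls, plate-pattern corrected / Detection: FITC-channel fluorescence of OMFP product / Medium: Bis-Tris buffer pH 6.0, 2.5 mM DTT, 0.005% Tween 20 / Schedule: 20 min at room temperature, dark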
LMPTP inh: LMPTP phosphatase inhibitors, primary screen, biochemical, fluorescence intensity, uHTS; recombinant LMPTP-A, OMFP fluorogenic substrate; inhibition, % at 20 µM; hit rate 0.22% among 360,000;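 active means compounds that cut the enzyme signal by at least half of the control window in the single-dose screen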;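 further: plate controls were DMSO wells with enzyme plus substrate for no effect and substrate without enzyme for full effect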
Target sequence (P24666 whole entry, looked up): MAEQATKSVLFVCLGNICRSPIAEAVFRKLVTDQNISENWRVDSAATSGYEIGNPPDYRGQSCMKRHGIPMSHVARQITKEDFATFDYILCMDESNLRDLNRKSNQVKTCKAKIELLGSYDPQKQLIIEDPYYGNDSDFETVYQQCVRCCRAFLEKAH
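Test system: LMPTP-A, protein tyrosine phosphatase of low molecular weight; Input: 0.625 nM enzyme; Incubation: 50 min dark incubation at room temperature; Signal: endpoint fluorescence intensity from OMFP dephosphorylation; Read-out basis: % inhibition versus control wells.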
SUMO1-SIM PPI: modulators of SUMO1 protein-protein interactions, primary screen, biochemical, uHTS. AID 602429, 2012. SUMO1 binding to a labelled peptide, TR-FRET, 1 h. inhibition, % at 20 µM. hit rate 0.33% among 360,000. Small ubiquitin-related modifier 1 (Homo sapiens), P63165; in the data active means inhibition above about 37%
Scp1 inh: Scp-1 phosphatase inhibitors, primary screen, biochemical, colorimetric, uHTS | Recombinant Scp1, phosphopeptide, malachite green phosphate absorbance | inhibition, % at 20 µM | hit rate 0.88% among 340,000 | AID 493091, 2011;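 active means inhibition above about 50% at 20 µM, limit read from the data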;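 further: plate controls were DMSO wells with enzyme for no effect and wells lacking enzyme for full effect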
Target sequence (Q9GZU7 76-261 limits assumed): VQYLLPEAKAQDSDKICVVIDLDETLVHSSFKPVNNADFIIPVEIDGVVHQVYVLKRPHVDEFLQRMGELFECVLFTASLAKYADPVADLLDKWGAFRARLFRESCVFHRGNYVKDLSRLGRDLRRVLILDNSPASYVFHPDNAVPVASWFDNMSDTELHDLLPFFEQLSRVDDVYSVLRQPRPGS
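Times: enzyme reaction 45 min at room temperature, colour 5 min, stabilisation 30 min. Material: SCP-1 catalytic fragment, aa 76-261. Medium: Acidic Tris acetate buffer with magnesium and detergent. Signal: colorimetric free-phosphate detection, absorbance 630 nm. Read-out basis: % inhibition of SCP-1 phosphate liberation. Reagent: Phosphorylated 17-residue peptide substrate.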
DNMT1 block: human DNMT1 methyltransferase inhibitors, primary screen, biochemical, molecular beacon, fluorescence, HinP1I cleavage, uHTS; hit rate 0.83% among 360,000; DNA (cytosine-5)-methyltransferase 1 (Homo sapiens), P26358; inhibition (reported as % activation of signal), % at 10 µM; in the data active means inhibition above about 50%
Active calls of the source: *; . = no result given.

SMILES	GRK2 aptamer HTS	STEP inh	LMPTP inh	SUMO1-SIM PPI	Scp1 inh	DNMT1 block
COc1ccc(C(=O)Nc2ccccc2C(=O)Nc2cccnc2)cc1	1	-2	1	3	-4	-1
CCn1c(SCc2nc3sc(C(=O)O)c(C)c3c(=O)[nH]2)nc2ccccc21	8	16	2	41*	65*	44
CCN(CC)C(=O)[C@H]1CC(CC(=O)NCC23CC4CC(CC(C4)C2)C3)C(=O)N2CCc3c([nH]c4ccc(OC)cc34)[C@]12C (some centres undefined)	44*	-2	1	3	4	-4
O=C(Nc1cccc(C(F)(F)F)c1)c1cc2ncc(Br)cn2n1	8	32	10	1	7	11
COc1ccc(-c2csc(NC(=S)NC(=O)/C=C/c3ccco3)n2)cc1OC	0	5	1	58*	-3	-8
O=C(/C=C/Nc1ccc(F)cc1)c1ccc(Br)cc1	4	2	0	2	-6	3
O=C(c1cc(C2CCCCN2S(=O)(=O)c2cccs2)on1)N1CCOCC1 (centres undefined)	.	2	-1	44*	.	0
Cc1cc(C(=O)COC(=O)c2cc(O)c3ccccc3c2O)c(C)n1CC1CCCO1 (centres undefined)	.	1	2	31	74*	-30
C[C@H](CO)N1C[C@H](C)[C@@H](CN(C)Cc2ccc3c(c2)OCO3)Oc2c(NS(=O)(=O)c3cn(C)cn3)cccc2C1=O	2	-4	-1	6	37	1
CC1(C(=O)NCc2cccc3ccccc23)CCN1Cc1cccc2c1OCO2 (centres undefined)	.	4	3	10	.	-2
COc1ccc(C2NCCc3c2[nH]c2ccccc32)cc1CN1CCc2cc(OC)c(OC)cc2C1C (centres undefined)	.	-2	52*	-48	4	32
CCC1=C(NCc2ccccc2)COC1=O	.	3	-1	3	.	4
c1ccc(CN2CCC(N3CCC(N4CCCCCC4)CC3)CC2)cc1	0	0	-6	-33	-12	-5
C/C(=N/NC(=O)c1cc2ccccc2cc1O)C1C(=O)c2ccccc2C1=O	2	-2	66*	29	21	-24
CCn1cc(/C=C(\NC(=O)c2ccccc2F)C(=O)N2CCN(C)CC2)c2ccccc21	.	-3	3	-1	.	5
N#Cc1ccc(CSc2nnc(NC(=O)c3ccc4ncsc4c3)s2)cc1	5	0	8	40*	5	3
CCC(=O)Nc1nonc1-c1nc2ccccc2n1Cc1ccc(Cl)c(Cl)c1	.	.	.	.	56*	.
O=C(CSc1oc(-c2ccc(F)cc2)nc1S(=O)(=O)c1ccc(F)cc1)NCC1CCCO1 (centres undefined)	1	-3	1	1	1	5
Fc1c(F)c(C(F)(F)F)c(F)c(F)c1N/N=C\c1cccs1	3	-2	2	41*	-4	-7
CN(C)/C=C/C(=O)c1ccc(-n2cccc2)cc1	2	-1	2	-13	-7	-2
CCOC(=O)c1sc(NC(=O)C2CC2)nc1C	0	1	0	5	-10	0
COc1ccc2nc(C)cc(N/N=C/c3ccc(F)cc3)c2c1	0	3	7	-4	-3	55*
O=C(CO/N=C/c1ccc(OC(F)F)cc1)N1CCc2ccccc21	100*	4	0	-4	-2	-10
COc1ccc(-c2cc(=O)c3ccc(O)cc3o2)cc1OC	.	0	-1	-1	.	0
Cc1ccc(NC(=O)CN2C(=O)S/C(=C/c3ccc(O)c([N+](=O)[O-])c3)C2=O)cc1C	.	24	80*	3	76*	-9
O=C(O)c1cn(C2CC2)c2cc(N3CCN(S(=O)(=O)c4ccc5c(c4)OCCO5)CC3)c(F)cc2c1=O	0	5	65*	8	0	0
